Data taken from ChEMBL document CHEMBL4406810, “Modifications on the Amino-3,5-dicyanopyridine Core To Obtain Multifaceted Adenosine Receptor Ligands with Antineuropathic Activity” (J Med Chem, 2019).
Active and inactive are the calls of the source.

What was measured:
Adenosine receptor A2a [1] = molecular target: T1, Adenosine receptor A2a (Homo sapiens, UniProt P29274); assay: Antagonist activity at human A2AR expressed in CHO cells assessed as inhibition of CGS21680-stimulated cAMP production by alphascreen assay; assay type: functional, cell-based
T1 sequence (P29274 whole entry): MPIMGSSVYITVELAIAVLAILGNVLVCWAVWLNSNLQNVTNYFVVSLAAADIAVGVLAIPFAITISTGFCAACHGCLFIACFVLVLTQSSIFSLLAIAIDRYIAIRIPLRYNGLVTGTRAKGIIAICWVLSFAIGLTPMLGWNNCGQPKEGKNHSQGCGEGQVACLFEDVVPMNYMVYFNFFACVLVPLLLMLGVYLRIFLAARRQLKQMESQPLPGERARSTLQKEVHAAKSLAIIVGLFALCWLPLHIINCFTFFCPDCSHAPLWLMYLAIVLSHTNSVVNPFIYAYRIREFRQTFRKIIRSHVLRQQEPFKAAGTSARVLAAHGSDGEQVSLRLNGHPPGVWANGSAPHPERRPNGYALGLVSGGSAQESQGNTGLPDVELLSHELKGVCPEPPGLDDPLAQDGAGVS

Adenosine receptor A1 [2] = molecular target: T2, Adenosine receptor A1 (Homo sapiens, UniProt P30542); assay: Inverse agonist activity at human A1AR expressed in CHO cells assessed as increase in forskolin-stimulated cAMP production by alphascreen assay; assay type: functional, cell-based
T2 sequence (P30542 whole entry): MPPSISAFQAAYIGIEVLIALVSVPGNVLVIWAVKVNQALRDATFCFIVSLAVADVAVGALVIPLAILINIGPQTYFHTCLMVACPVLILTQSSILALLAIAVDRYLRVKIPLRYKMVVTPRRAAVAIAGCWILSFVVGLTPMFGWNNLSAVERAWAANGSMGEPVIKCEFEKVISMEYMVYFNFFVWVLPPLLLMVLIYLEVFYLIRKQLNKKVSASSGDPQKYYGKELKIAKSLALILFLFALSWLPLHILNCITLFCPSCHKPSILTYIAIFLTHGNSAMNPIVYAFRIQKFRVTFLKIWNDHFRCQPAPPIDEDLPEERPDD
Summary of the method: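 Compounds at 1 nM to 1 µM. cAMP rise measured by AlphaScreen. EC50 from sigmoid fit. Four independent experiments in triplicate.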

Adenosine receptor A2b [3] = molecular target: T3, Adenosine receptor A2b (Homo sapiens, UniProt P29275); assay: Agonist activity at human A2B expressed in CHO cells assessed as stimulation of cAMP production by alphascreen assay; assay type: functional, cell-based
T3 sequence (P29275 whole entry): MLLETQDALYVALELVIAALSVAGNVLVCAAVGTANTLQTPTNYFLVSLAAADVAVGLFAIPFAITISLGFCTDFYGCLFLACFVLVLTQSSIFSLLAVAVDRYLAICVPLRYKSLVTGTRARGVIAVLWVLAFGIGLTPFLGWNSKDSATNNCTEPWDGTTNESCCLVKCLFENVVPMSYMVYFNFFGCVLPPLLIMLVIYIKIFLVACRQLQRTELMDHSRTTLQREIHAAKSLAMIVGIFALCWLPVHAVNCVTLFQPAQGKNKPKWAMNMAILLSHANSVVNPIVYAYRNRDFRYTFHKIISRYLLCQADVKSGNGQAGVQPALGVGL
Summary of the method: (§1)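 Compounds tested alone at final 1 nM to 1 µM. cAMP measured by AlphaScreen. Efficacy taken at 1 µM relative to NECA 1 µM (=100%). Four independent experiments in triplicate.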

[4] = Half life in human plasma at 1 uM by LC-MS/MS analysis; assay type: ADME, cell-free
Summary of the method: (§2)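 Analyte spiked at 1 µM into human plasma or heparinized Sprague-Dawley male rat plasma (or PBS). Incubated at 37°C for 0, 30, 60, 120 min in triplicate. Internal standard added, centrifuged, dried, reconstituted. Quantified by LC-MS/MS (ESI negative, MRM) against a 0–1 µM calibration. Half-life from concentration-time profile.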

[5] = Half life in Sprague-Dawley rat plasma at 1 uM by LC-MS/MS analysis; assay type: ADME, cell-free; summary of the method: as §2
Mus musculus [6] = assay: (§3) Antinociceptive activity in CD-1 albino mouse model of oxaliplatin-induced neuropathic pain assessed as increase in licking latency at 0.3 mg/kg, po treated on day 15 post oxaliplatin treatment and measured at 15 to 60 mins post dose in presence of alpha7 nAChR antagonist methyllycaconitine by cold plate test; assay type: functional, organism-based
Summary of the method: (§4)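 Oxaliplatin neuropathy in male CD-1 mice (2.4 mg/kg i.p., 10 injections, days 1-14). Day 15: mecamylamine 2 mg/kg i.p. or methyllycaconitine 6 mg/kg i.p. given 15 min before the oral dose. Cold plate (4 °C) licking/lifting latency with 60 s cut-off, measured over time after dosing. 10 mice/group, two sets.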

[7] = molecular target: T4, Adenosine receptor A3 (Homo sapiens) (UniProt P0DMS8); assay: Displacement of [125I]ABMECA from human A3R expressed in CHO cell membranes at 1 uM measured after 120 mins by scintillation counting method relative to control
T4 sequence (whole entry): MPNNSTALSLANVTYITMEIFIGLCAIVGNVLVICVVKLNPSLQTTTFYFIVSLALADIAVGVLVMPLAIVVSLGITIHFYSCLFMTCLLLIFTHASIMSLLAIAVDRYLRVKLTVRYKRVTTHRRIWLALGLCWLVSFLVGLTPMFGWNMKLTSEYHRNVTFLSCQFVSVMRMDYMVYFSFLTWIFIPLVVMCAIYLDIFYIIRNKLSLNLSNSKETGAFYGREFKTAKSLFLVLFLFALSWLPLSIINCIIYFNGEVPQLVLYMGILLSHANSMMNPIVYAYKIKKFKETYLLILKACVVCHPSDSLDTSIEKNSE
Summary of the method: (§5)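 Nonspecific binding with 1 µM AB-MECA. GF/B filtration and counting. Ki via Cheng–Prusoff. Percent inhibition at 1 µM. Four experiments in triplicate.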

[8] = molecular target: T5, Adenosine receptor A2b (Homo sapiens) (UniProt P29275); assay: Agonist activity at human A2B expressed in CHO cells assessed as stimulation of cAMP production at 1 uM by alphascreen assay relative to NECA; assay type: functional, cell-based; summary of the method: as §1
T5 sequence (whole entry): T3 sequence (P29275 whole entry)

CHO = assay: Effect on cAMP level in wild-type CHO cells at 0.001 to 1 uM by alphascreen assay; assay type: functional, cell-based; settings: Cricetulus griseus
Summary of the method: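 Compounds at 1 nM to 1 µM final concentrations. cAMP quantified with AlphaScreen kit. Four independent experiments, each in triplicate.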

Adenosine receptor A2a [9] = molecular target: T1, Adenosine receptor A2a; assay: Displacement of [3H]ZM241385 from human A2AR expressed in CHO cell membranes measured after 60 mins by scintillation counting method
Summary of the method: (§6)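 Nonspecific binding defined with 1 µM ZM241385. Filtered on GF/B, scintillation counted. Ki by Cheng–Prusoff. Percent inhibition at 1 µM. Four experiments in triplicate.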

Adenosine receptor A1 [10] = molecular target: T2, Adenosine receptor A1; assay: Displacement of [3H]DPCPX from human A1AR expressed in CHO cell membranes measured after 90 mins by scintillation counting method
Summary of the method: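 Nonspecific binding with 1 µM DPCPX. GF/B filtration and scintillation counting. Ki by Cheng–Prusoff. Inhibition % at 1 µM. Four experiments in triplicate.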

[11] = molecular target: T5, Adenosine receptor A2b (Homo sapiens); assay: Antagonist activity at human A2BR expressed in CHO cells assessed as inhibition of NECA-stimulated cAMP production at 1 uM by alphascreen assay relative to control; assay type: functional, cell-based
Summary of the method: (§7)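 Compounds added at 1 nM to 1 µM final, with percent inhibition read at 1 µM. AlphaScreen cAMP read-out. IC50 by sigmoid non-linear regression. Four independent experiments in triplicate.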

Mus musculus [12] = assay: as §3, with “nonspecific” for “alpha7”, “mecamylamine” for “methyllycaconitine”; assay type: functional, organism-based; summary of the method: as §4
[13] = molecular target: T6, Adenosine receptor A1 (Homo sapiens) (UniProt P30542); assay: Inverse agonist activity at human A1AR expressed in CHO cells assessed as increase in forskolin-stimulated cAMP production by alphascreen assay relative to DPCPX; assay type: functional, cell-based
T6 sequence (whole entry): T2 sequence (P30542 whole entry)
Summary of the method: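 Compounds at 1 nM to 1 µM. cAMP rise measured by AlphaScreen. EC50 from sigmoid fit. […] Four independent experiments in triplicate.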

Mus musculus [14] = assay: Antinociceptive activity in CD-1 albino mouse model of oxaliplatin-induced neuropathic pain assessed as increase in licking latency at 0.1 to 0.3 mg/kg, po treated on day 15 post oxaliplatin treatment and measured at 15 to 45 mins post dose by cold plate test; assay type: functional, organism-based
Summary of the method: (§8)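 Male CD-1 mice (22–25 g) given oxaliplatin 2.4 mg/kg i.p. in 5% glucose on days 1-2, 5-9 and 12-14. On day 15, single oral dose (test compounds in 1% CMC). Cold plate at 4 °C, latency to paw licking or lifting, 60 s cut-off, read 15–60 min post dose. 10 mice/group in two sets. ANOVA with Bonferroni.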

Mus musculus [15] = assay: (§9) Antinociceptive activity in CD-1 albino mouse model of oxaliplatin-induced neuropathic pain assessed as increase in licking latency at 10 mg/kg, po treated on day 15 post oxaliplatin treatment and measured at 15 to 60 mins post dose by cold plate test; assay type: functional, organism-based; summary of the method: as §8
Mus musculus [16] = assay: as §9, with “dose in presence of nonspecific nAChR antagonist mecamylamine” for “dose”; assay type: functional, organism-based; summary of the method: as §4
Adenosine receptor A1 [17] = molecular target: T2, Adenosine receptor A1; assay: Antagonist activity at human A1AR expressed in CHO cells assessed as suppression of CCPA-induced inhibition of forskolin-stimulated cAMP production by alphascreen assay; assay type: functional, cell-based
Summary of the method: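 hA1 CHO cells in HBSS with HEPES, Ro 20-1724 (phosphodiesterase inhibitor), BSA and adenosine deaminase. Forskolin 5 µM with CCPA 1 nM. […] AlphaScreen detection. IC50 and Emax by sigmoid fit. Four independent experiments in triplicate.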

Adenosine receptor A3 = molecular target: T7, Adenosine receptor A3 (Homo sapiens, UniProt P0DMS8); assay: Displacement of [125I]ABMECA from human A3R expressed in CHO cell membranes measured after 120 mins by scintillation counting method; summary of the method: as §5
T7 sequence (P0DMS8 whole entry): T4 sequence (whole entry)

Mus musculus [18] = assay: Antinociceptive activity in CD-1 albino mouse model of oxaliplatin-induced neuropathic pain assessed as increase in licking latency at 1 mg/kg, po treated on day 15 post oxaliplatin treatment and measured at 15 to 60 mins post dose by cold plate test; assay type: functional, organism-based; summary of the method: as §8
Mus musculus [19] = assay: Antinociceptive activity in CD-1 albino mouse model of oxaliplatin-induced neuropathic pain assessed as increase in licking latency at 0.3 mg/kg, po treated on day 15 post oxaliplatin treatment and measured at 15 to 60 mins post dose by cold plate test; assay type: functional, organism-based; summary of the method: as §8
Adenosine receptor A2b [20] = molecular target: T3, Adenosine receptor A2b; assay: Antagonist activity at human A2BR expressed in CHO cells assessed as inhibition of NECA-stimulated cAMP production by alphascreen assay; assay type: functional, cell-based; summary of the method: as §7
Mus musculus [21] = assay: Antinociceptive activity in CD-1 albino mouse model of oxaliplatin-induced neuropathic pain assessed as increase in licking latency at 0.01 to 0.3 mg/kg, po treated on day 15 post oxaliplatin treatment and measured at 15 to 45 mins post dose by cold plate test; assay type: functional, organism-based; summary of the method: as §8
Adenosine receptor A2a [22] = molecular target: T1, Adenosine receptor A2a; assay: Displacement of [3H]ZM241385 from human A2AR expressed in CHO cell membranes at 1 uM measured after 60 mins by scintillation counting method relative to control; summary of the method: as §6
Mus musculus [23] = assay: Antinociceptive activity in CD-1 albino mouse model of oxaliplatin-induced neuropathic pain assessed as increase in licking latency at 0.1 to 0.3 mg/kg, po treated on day 15 post oxaliplatin treatment and measured at 30 to 60 mins post dose by cold plate test; assay type: functional, organism-based; summary of the method: as §8

Row | SMILES | IC50 (Adenosine receptor A2a [1]) | EC50 (Adenosine receptor A1 [2]) | EC50 (Adenosine receptor A2b [3]) | inhibition [7] | Efficacy [8] | Activity (CHO) | Ki (Adenosine receptor A2a [9]) | Ki (Adenosine receptor A1 [10]) | Emax [13] | also measured
1 | COC(=O)c1cccc(CSc2nc(N)c(C#N)c(-c3ccco3)c2C#N)c1 | 313 nM | 1.43 nM | > 1000 nM | 26% | 7% | inactive | 68 nM | 7.22 nM | 35% | half-life at 1 µM [4]: ≥ 240 min; half-life at 1 µM [5]: ≥ 240 min; Activity (Mus musculus [6]): inactive; inhibition [11]: 25%; Activity (Mus musculus [12]): inactive; Activity (Mus musculus [14]): Active
2 | Cn1c(=O)c2c(ncn2C)n(C)c1=O |  |  |  |  |  |  |  |  |  | Activity (Mus musculus [15]): Active; Activity (Mus musculus [16]): inactive
3 | N#Cc1c(NCc2ccccc2)nc(SCCO)c(C#N)c1-c1ccco1 |  |  | > 1000 nM | 14% | 3% | inactive | 461 nM | 65 nM |  | IC50 (Adenosine receptor A1 [17]): 76 nM
4 | CCOC(=O)C(C)c1cccc(C(=O)c2ccccc2)c1 (stereo not drawn) |  |  |  |  |  |  |  |  |  | half-life at 1 µM [4]: 100 min
5 | CCOC(=O)[C@H](CCc1ccccc1)N[C@@H](C)C(=O)N1CCC[C@H]1C(=O)O |  |  |  |  |  |  |  |  |  | half-life at 1 µM [5]: 22 min
6 | N#Cc1c(N)nc(SCc2cccc(C(N)=O)c2)c(C#N)c1-c1ccco1 | 58 nM | 2.84 nM | > 1000 nM |  | 6% | inactive | 67 nM | 1.32 nM | 31% | Ki (Adenosine receptor A3): 326 nM; Activity (Mus musculus [18]): Active; Activity (Mus musculus [19]): inactive; IC50 (Adenosine receptor A2b [20]): 13 nM
7 | N#Cc1c(N)nc(SCc2cccc(CO)c2)c(C#N)c1-c1ccco1 | 22 nM | 4.97 nM | > 1000 nM | 25% | 4% | inactive | 31 nM | 0.98 nM | 98% | Activity (Mus musculus [6]): inactive; Activity (Mus musculus [12]): inactive; IC50 (Adenosine receptor A2b [20]): 152 nM; Activity (Mus musculus [21]): Active
8 | N#Cc1c(NC2CC2)nc(SCCO)c(C#N)c1-c1ccco1 |  |  | > 1000 nM | 30% | 4% | inactive |  | 89 nM |  | IC50 (Adenosine receptor A1 [17]): 118 nM; inhibition (Adenosine receptor A2a [22]): 30%
9 | N#Cc1c(N)nc(SCc2cccc(C(=O)O)c2)c(C#N)c1-c1ccco1 |  | 8.92 nM | > 1000 nM |  | 1% | inactive | 581 nM | 4.12 nM | 45% | Ki (Adenosine receptor A3): 611 nM; Activity (Mus musculus [23]): Active; inhibition [11]: 12%
